Assay results collected from several papers.
Target: Dual specificity protein kinase CLK3 (CLK3, Homo sapiens, UniProt P49761)

| Compound | effect on | action | method | concentration | measurement | value |
| --- | --- | --- | --- | --- | --- | --- |
| CCCCC(=O)Nc1ccc(-c2ccc3ncn(CCC)c(=O)c3c2)cn1 | binding |  | competition with immobilised ligand | 0.5 µM | remaining binding | 78% |
| CC(C)S(=O)(=O)c1ccc2nccc(Nc3ccc4sc(C5CCCC5)nc4c3)c2c1 | enzyme activity | inhibitor |  | 1 µM | activity vs control | 110% |
| C[C@H]1CC[C@H](n2c3cnccc3c3cnc(Nc4ccc5c(n4)CCN(C(=O)CO)C5)nc32)CC1 | cell-free assay |  |  | 1 µM | remaining signal | 100% |
| Cc1cc(O)c(-c2ccc([C@@H](C)CN(C)C)cc2)c2c1[nH]c(=O)c1sccc12 | enzyme activity | inhibitor |  | 0.1 µM | inhibition | -13.2% |
| C=CC(=O)N1CCC[C@@H](n2nc(-c3ccc(Oc4ccccc4)cc3)c3c(N)ncnc32)C1 | enzyme activity | inhibitor |  | 1 µM | inhibition | 23% |
| CN1CCN(C(=O)c2ccc(NC(=O)Nc3ccc(N(C)c4ccnc(Nc5ccc(CS(C)(=O)=O)cc5)n4)cc3)cc2)CC1 | binding |  |  | 1 µM | remaining binding | 95% |
| C=CC(=O)N1CCC([C@@H]2CCNc3c(C(N)=O)c(-c4ccc(Oc5ccccc5)cc4)nn32)CC1 | enzyme activity | inhibitor |  | 1 µM | inhibition | 16% |
| C1=C/COCc2cc(ccc2OCCN2CCCC2)Nc2nccc(n2)-c2cccc(c2)COC/1 | binding |  |  | 0.1 µM | remaining binding | 100% |
